Source: ChEMBL document CHEMBL1145471, “Small molecule regulators of autophagy identified by an image-based high-throughput screen” (Proc Natl Acad Sci U S A, 2007)

Tests used:
Type in all cases: functional
H4 [1] = experiment: Increase in long-lived protein degradation in human H4 cells after 4 hrs relative to control; parameters: concentration or dose not given beside the values
H4 [2] = experiment: Increase in light chain 3-GFP+ autophagosome vesicle number per cell in human H4 cells at 8.8 uM after 24 hrs by high throughput fluorescence microscopy relative to control
How it was run: (§1)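 H4 cells stably expressing LC3-GFP, grown in DMEM with 10% FBS, penicillin/streptomycin and 2 mM L-glutamine at 37°C, 5% CO2. Cells were seeded in 96-well plates and exposed to library compounds at 3–12 μM for 24 h, then fixed in 4% paraformaldehyde and stained with 3 μg/ml DAPI. LC3-GFP spot number, size and intensity were measured by high-throughput fluorescence microscopy and expressed relative to DMSO. Triplicates, mean ± SD.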

H4 [3] = experiment: Effect on FYVE-RFP+ vesicle intensity per cell in human H4 cells after 8 hrs relative to control; parameters: concentration or dose not given beside the values
How it was run: (§2)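 H4 cells stably expressing FYVE-RFP (H4-FYVE), grown in DMEM with 10% FBS, penicillin/streptomycin and 2 mM L-glutamine at 37°C, 5% CO2, seeded in 96-well plates and exposed to compound. Fixed in 4% paraformaldehyde, nuclei stained with 3 μg/ml DAPI, FYVE-RFP+ vesicles quantified by high-throughput fluorescence microscopy against DMSO control. Triplicate wells, mean ± SD.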

H4 [4] = experiment: Increase in long-lived protein degradation in human H4 cells after 24 hrs relative to control; parameters: concentration or dose not given beside the values
H4 [5] = experiment: Increase in light chain 3-GFP+ autophagosome vesicle intensity per cell in human H4 cells at 8.8 uM after 24 hrs by high throughput fluorescence microscopy relative to control
How it was run: (§3)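 H4 cells stably expressing LC3-GFP were grown in DMEM with 10% FBS and 2 mM L-glutamine at 37°C, 5% CO2. They were exposed to each compound for 24 h, with DMSO as negative and rapamycin as positive control. Cells were then fixed in 4% paraformaldehyde and stained with 3 μg/ml DAPI. High-throughput fluorescence imaging scored LC3-GFP spot number, size and intensity, expressed relative to DMSO. Mean ± SD of triplicates; experiments repeated three times.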

H4 [6] = experiment: Effect on FYVE-RFP+ vesicle intensity per cell in human H4 cells after 2 hrs relative to control; parameters: concentration or dose not given beside the values; how it was run: as §2
H4 [7] = experiment: Increase in long-lived protein degradation in human H4 cells after 2 hrs relative to control; parameters: concentration or dose not given beside the values
H4 [8] = experiment: Increase in light chain 3-GFP+ autophagosome vesicle area per cell in human H4 cells at 8.8 uM after 24 hrs by high throughput fluorescence microscopy relative to control
How it was run: (§4)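 H4 cells stably expressing LC3-GFP, seeded in 96-well plates and exposed to compound for 24 h; screening concentrations were 3–12 μM, with rapamycin 0.22 μM and bafilomycin A1 0.40 μM. Cells fixed in 4% paraformaldehyde and stained with 3 μg/ml DAPI. Number, size and intensity of LC3-GFP spots measured by high-throughput fluorescence microscopy and expressed as percent of DMSO-treated wells. Rapamycin was the positive control. Triplicate wells, mean ± SD; experiments repeated three times.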

H4 [9] = experiment: Increase in long-lived protein degradation in human H4 cells after 1 hr relative to control; parameters: concentration or dose not given beside the values
H4 [10] = experiment: Effect on FYVE-RFP+ vesicle intensity per cell in human H4 cells after 4 hrs relative to control; parameters: concentration or dose not given beside the values; how it was run: as §2
H4 [11] = experiment: Induction of light chain 3-GFP level in human H4 cells at 8.8 uM after 24 hrs by high throughput fluorescence microscopy relative to control; how it was run: as §1
H4 [12] = experiment: Increase in light chain 3-GFP+ autophagosome vesicle intensity per cell in human H4 cells at 5.1 uM after 24 hrs by high throughput fluorescence microscopy relative to control; how it was run: as §3
H4 [13] = experiment: Induction of light chain 3-GFP level in human H4 cells at 5.1 uM after 24 hrs by high throughput fluorescence microscopy relative to control; how it was run: as §1
H4 [14] = experiment: Increase in light chain 3-GFP+ autophagosome vesicle area per cell in human H4 cells at 5.1 uM after 24 hrs by high throughput fluorescence microscopy relative to control; how it was run: as §4
H4 [15] = experiment: Increase in light chain 3-GFP+ autophagosome vesicle number per cell in human H4 cells at 5.1 uM after 24 hrs by high throughput fluorescence microscopy relative to control; how it was run: as §3
H4 [16] = experiment: Increase in light chain 3-GFP+ autophagosome vesicle number per cell in human H4 cells at 4.9 uM after 24 hrs by high throughput fluorescence microscopy relative to control
How it was run: (§5)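 H4 cells stably expressing LC3-GFP, kept in DMEM/10% FBS at 37°C, 5% CO2, were seeded in 96-well plates and exposed to compound for 24 h. Cells were then fixed in 4% paraformaldehyde and stained with 3 μg/ml DAPI. Automated fluorescence microscopy scored the number, size and intensity of LC3-GFP spots. Values are percent of DMSO wells, in triplicate, mean ± SD. Rapamycin served as positive control.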

H4 [17] = experiment: Increase in light chain 3-GFP+ autophagosome vesicle area per cell in human H4 cells at 4.9 uM after 24 hrs by high throughput fluorescence microscopy relative to control
How it was run: (§6)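 H4 cells stably expressing LC3-GFP, seeded in 96-well plates and exposed to compound for 24 h; fixed in 4% paraformaldehyde, nuclei stained with 3 μg/ml DAPI. Automated fluorescence microscopy scored number, size and intensity of LC3-GFP spots; values expressed relative to DMSO-treated wells, rapamycin positive control. Triplicate wells, mean ± SD; experiments repeated three times.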

H4 [18] = experiment: Induction of light chain 3-GFP level in human H4 cells at 4.9 uM after 24 hrs by high throughput fluorescence microscopy relative to control; how it was run: as §5
H4 [19] = experiment: Increase in light chain 3-GFP+ autophagosome vesicle intensity per cell in human H4 cells at 4.9 uM after 24 hrs by high throughput fluorescence microscopy relative to control; how it was run: as §6
H4 [20] = experiment: Decrease in FYVE-RFP+ vesicle intensity per cell in human H4 cells after 2 hrs relative to control; parameters: concentration or dose not given beside the values; how it was run: as §2
H4 [21] = experiment: Decrease in FYVE-RFP+ vesicle intensity per cell in human H4 cells after 8 hrs relative to control; parameters: concentration or dose not given beside the values; how it was run: as §2
H4 [22] = experiment: Increase in light chain 3-GFP+ autophagosome vesicle area per cell in human H4 cells at 6.4 uM after 24 hrs by high throughput fluorescence microscopy relative to control; how it was run: as §4
H4 [23] = experiment: Increase in light chain 3-GFP+ autophagosome vesicle intensity per cell in human H4 cells at 6.4 uM after 24 hrs by high throughput fluorescence microscopy relative to control; how it was run: as §3
H4 [24] = experiment: Increase in light chain 3-GFP+ autophagosome vesicle number per cell in human H4 cells at 6.4 uM after 24 hrs by high throughput fluorescence microscopy relative to control; how it was run: as §3
H4 [25] = experiment: Induction of light chain 3-GFP level in human H4 cells at 6.4 uM after 24 hrs by high throughput fluorescence microscopy relative to control; how it was run: as §1
H4 [26] = experiment: Decrease in FYVE-RFP+ vesicle intensity per cell in human H4 cells after 4 hrs relative to control; parameters: concentration or dose not given beside the values; how it was run: as §2
H4 [27] = experiment: Increase in light chain 3-GFP+ autophagosome vesicle area per cell in human H4 cells at 13.2 uM after 24 hrs by high throughput fluorescence microscopy relative to control; how it was run: as §6
H4 [28] = experiment: Increase in light chain 3-GFP+ autophagosome vesicle intensity per cell in human H4 cells at 13.2 uM after 24 hrs by high throughput fluorescence microscopy relative to control; how it was run: as §6
H4 [29] = experiment: Induction of light chain 3-GFP level in human H4 cells at 13.2 uM after 24 hrs by high throughput fluorescence microscopy relative to control; how it was run: as §5
H4 [30] = experiment: Increase in light chain 3-GFP+ autophagosome vesicle number per cell in human H4 cells at 13.2 uM after 24 hrs by high throughput fluorescence microscopy relative to control; how it was run: as §6

| Compound | Activity (H4 [1]) [%] | Activity (H4 [3]) [%] | Activity (H4 [4]) [%] | Activity (H4 [6]) [%] | Activity (H4 [7]) [%] | Activity (H4 [9]) [%] | Activity (H4 [10]) [%] | Activity (H4 [20]) [%] | Activity (H4 [21]) [%] | Activity (H4 [26]) [%] | further results |
| --- | --- | --- | --- | --- | --- | --- | --- | --- | --- | --- | --- |
| O=C(/C=C/c1ccc(O)c(O)c1)OCCc1ccccc1 [CAFFEIC ACID PHENETHYL ESTER] | 120.18 | 69.14 | 106.53 | 86.89 | 128.4 | 122.08 | 71.17 |  |  |  | Activity (H4 [2]): 147.15%; Activity (H4 [5]): 150.18%; Activity (H4 [8]): 160.43%; Activity (H4 [11]): 146.2% |
| CC[C@H](C)[C@H](NS(=O)(=O)c1cccc2ccccc12)C(=O)N[C@H](C=O)Cc1c[nH]c2ccccc12 | 117.24 | 62.34 | 9.4 | 89.37 | 136.94 | 134.83 | 64.1 |  |  |  | Activity (H4 [12]): 199.27%; Activity (H4 [13]): 124.74%; Activity (H4 [14]): 172.38%; Activity (H4 [15]): 151.1% |
| C=C1[C@@H](C)[C@H]2[C@H](Cc3ccccc3)NC(=O)[C@]23[C@H](OC(C)=O)/C=C/[C@@](C)(O)C(=O)[C@@H](C)C/C=C/[C@H]3[C@@H]1O [CYTOCHALASIN D] |  |  |  |  |  |  |  |  |  |  | Activity (H4 [16]): 258.44%; Activity (H4 [17]): 306.27%; Activity (H4 [18]): 71.84%; Activity (H4 [19]): 378.77% |
| CNC(=O)[C@H](Cc1c[nH]c2ccccc12)NC(=O)[C@@H](CC(=O)NO)CC(C)C [ILOMASTAT] | 104.88 |  | 107.46 |  | 115.08 | 129.48 |  | 30.69 | 25.77 | 32.3 | Activity (H4 [22]): 171.42%; Activity (H4 [23]): 196.42%; Activity (H4 [24]): 154.31%; Activity (H4 [25]): 143.94% |
| O[C@H]1[C@H](O)[C@@H](O)CN2CC[C@H](O)[C@H]12 [CASTANOSPERMINE] | 88.75 |  | 85.6 |  | 84.26 | 83.53 |  | 37.35 | 36.45 | 40.02 | Activity (H4 [27]): 174.29%; Activity (H4 [28]): 171.2%; Activity (H4 [29]): 157.35%; Activity (H4 [30]): 156.81% |
